Test results as given in ChEMBL document CHEMBL3779815, “Synthesis of newer 1,2,3-triazole linked chalcone and flavone hybrid compounds and evaluation of their antimicrobial and cytotoxic activities” (Eur J Med Chem, 2016).
≈ marks a conversion by molar mass, not a printed value.

Legend:
[1] = test system: Escherichia coli; test: Antibacterial activity against Escherichia coli ATCC 35218 after 18 to 24 hrs by micro-dilution method; assay type: functional
[2] = test system: Enterococcus faecalis; test: Antibacterial activity against Enterococcus faecalis ATCC 29212 after 18 to 24 hrs by micro-dilution assay; assay type: functional
[3] = test system: Aspergillus niger; test: Antifungal activity against Aspergillus niger clinical isolate after 18 to 24 hrs by micro-dilution method; assay type: functional
Outline: (§1)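 Microdilution MIC run as the antibacterial protocol but on Sabouraud dextrose […] pH 7.3±0.2; compounds 100 to 0.78 μg/mL in twofold steps; saline-prepared inocula 1-2 × 10⁷ cfu/mL, 0.01 mL added; 37 °C aerobic, 18-24 h; MIC read as lowest concentration without visible growth or turbidity; fluconazole reference.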

[4] = test system: Plasmodium falciparum; test: Antimalarial activity against erythrocytic stage of chloroquine sensitive Plasmodium falciparum 3D7 assessed as inhibition of parasitemia after 48 hrs by Giemsa staining based microscopic analysis; assay type: functional, organism-based; conditions: 3D7, 48 h
Outline: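 Asynchronous culture on human O⁺ erythrocytes, 1-1.5% parasitemia, 4% hematocrit, RPMI-1640 with HEPES, NaHCO₃, glutamine, gentamycin, Albumax II; drug 0.10-100 μg/mL, 48 h, 37 °C, medium changed at 24 h; triplicate wells; Giemsa thin smears, about 4,000 erythrocytes counted at 1,000X; % parasitemia inhibition versus control gives IC50.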

[5] = test system: Candida albicans; test: Antifungal activity against Candida albicans clinical isolate after 18 to 24 hrs by micro-dilution method; assay type: functional; outline: as §1
[6] = test system: Staphylococcus aureus; test: Antibacterial activity against Staphylococcus aureus […] after 18 to 24 hrs by micro-dilution method; assay type: functional
[7] = test system: Pseudomonas aeruginosa; test: Antibacterial activity against Pseudomonas aeruginosa […] after 18 to 24 hrs by micro-dilution method; assay type: functional
[8] = test system: Candida tropicalis; test: Antifungal activity against Candida tropicalis ATCC 750 after 18 to 24 hrs by micro-dilution method; assay type: functional; outline: as §1
[9] = test system: Candida albicans; test: Antifungal activity against Candida albicans ATCC 90028 after 18 to 24 hrs by micro-dilution method; assay type: functional; outline: as §1
[10] = test system: Aspergillus fumigatus; test: Antifungal activity against Aspergillus fumigatus clinical isolate after 18 to 24 hrs by micro-dilution method; assay type: functional; outline: as §1
[11] = Cytotoxicity against human HuH7 cells after 72 hrs by MTT assay; assay type: cell-based, Huh-7
Outline: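 Huh-7 cells, 4 × 10³/well in DMEM with 10% FBS and penicillin-streptomycin-glutamine; eight 2-fold dilutions 100-0.78 μg/mL, 72 h; MTT added 2-4 h, then isopropanol/Triton X-100/HCl solubilization 2 h dark, RT; absorbance 570 nm; CC50 as mean of at least two experiments in duplicate.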

[12] = test system: Klebsiella pneumoniae; test: Antibacterial activity against Klebsiella pneumoniae ATCC 27736 after 18 to 24 hrs by micro-dilution method; assay type: functional
[13] = test system: Cryptococcus neoformans; test: Antifungal activity against Cryptococcus neoformans clinical isolate after 18 to 24 hrs by micro-dilution method; assay type: functional; outline: as §1
[14] = test system: Candida parapsilosis; test: Antifungal activity against Candida parapsilosis ATCC 22019 after 18 to 24 hrs by micro-dilution method; assay type: functional; conditions: Lodderomyces parapsilosis; outline: as §1
[15] = test system: Shigella boydii; test: Antibacterial activity against Shigella boydii clinical isolate after 18 to 24 hrs by micro-dilution method; assay type: functional
[16] = test system: Arthrodermataceae; test: Antifungal activity against Dermatophyte clinical isolate after 18 to 24 hrs by micro-dilution method; assay type: functional; outline: as §1

SMILES	MIC [1] [µg/mL]	MIC [2] [µg/mL]	MIC [3] [µg/mL]	IC50 [4] [µg/mL]	MIC [5] [µg/mL]	MIC [6] [µg/mL]	MIC [7] [µg/mL]	MIC [8] [µg/mL]	MIC [9] [µg/mL]	MIC [10] [µg/mL]	CC50 at 72 h [11] [µg/mL]	MIC [12] [µg/mL]	MIC [13] [µg/mL]	MIC [14] [µg/mL]	MIC [15] [µg/mL]	MIC [16] [µg/mL]
COc1cc(OC)c2c(=O)cc(-c3ccc(OCc4cn(-c5ccc(F)cc5F)nn4)c(OCc4cn(-c5ccc(F)cc5F)nn4)c3)oc2c1	> 100	100 (≈ 143 µM)	> 100	9.25 (≈ 13.2 µM)	> 100	> 100	> 100	> 100	50 (≈ 71.4 µM)	> 100	> 100	> 100	> 100	100 (≈ 143 µM)	> 100	> 100
COc1cc(OC)c2c(=O)cc(-c3ccc(OCc4cn(-c5ccc(F)c(Cl)c5)nn4)c(OCc4cn(-c5ccc(F)c(Cl)c5)nn4)c3)oc2c1	100 (≈ 136 µM)	> 100	100 (≈ 136 µM)	10.4 (≈ 14.2 µM)	> 100	> 100	100 (≈ 136 µM)	100 (≈ 136 µM)	> 100	> 100	> 100	> 100	> 100	> 100	> 100	> 100
COc1cc(O)c(C(=O)/C=C/c2ccc(OCc3cn(-c4ccc(F)cc4F)nn3)c(OCc3cn(-c4ccc(F)cc4F)nn3)c2)c(OC)c1	6.25 (≈ 8.9 µM)	6.25 (≈ 8.9 µM)	25 (≈ 35.6 µM)	8.86 (≈ 12.6 µM)	6.25 (≈ 8.9 µM)	12.5 (≈ 17.8 µM)	12.5 (≈ 17.8 µM)	12.5 (≈ 17.8 µM)	6.25 (≈ 8.9 µM)	25 (≈ 35.6 µM)	> 100	12.5 (≈ 17.8 µM)	6.25 (≈ 8.9 µM)	12.5 (≈ 17.8 µM)	6.25 (≈ 8.9 µM)	12.5 (≈ 17.8 µM)
COc1cc(OC)c2c(=O)cc(-c3ccc(OCc4cn(-c5ccccc5Cl)nn4)c(OC)c3)oc2c1	100 (≈ 192 µM)	50 (≈ 96.2 µM)	> 100	12.1 (≈ 23.2 µM)	> 100	50 (≈ 96.2 µM)	50 (≈ 96.2 µM)	> 100	> 100	> 100	> 100	100 (≈ 192 µM)	> 100	> 100	> 100	> 100
COc1cc(O)c(C(=O)/C=C/c2ccc(OC)c(OCc3cn(-c4ccc(F)cc4F)nn3)c2)c(OC)c1	50 (≈ 95.5 µM)	25 (≈ 47.8 µM)	50 (≈ 95.5 µM)	9.54 (≈ 18.2 µM)	> 100	100 (≈ 191 µM)	> 100	> 100	> 100	50 (≈ 95.5 µM)	> 100	> 100	> 100	> 100	12.5 (≈ 23.9 µM)	> 100
COc1cc(OC)c2c(=O)cc(-c3ccc(OCc4cn(-c5ccc(Cl)cc5)nn4)c(OC)c3)oc2c1	> 100	100 (≈ 192 µM)	50 (≈ 96.2 µM)	5.19 (≈ 9.98 µM)	12.5 (≈ 24 µM)	> 100	> 100	50 (≈ 96.2 µM)	50 (≈ 96.2 µM)	50 (≈ 96.2 µM)	> 100	> 100	12.5 (≈ 24 µM)	50 (≈ 96.2 µM)	> 100	12.5 (≈ 24 µM)
COc1cc(O)c(C(=O)/C=C/c2ccc(OCc3cn(-c4ccc(Cl)cc4)nn3)c(OC)c2)c(OC)c1	> 100	> 100	25 (≈ 47.9 µM)	5.08 (≈ 9.73 µM)	6.25 (≈ 12 µM)	> 100	> 100	6.25 (≈ 12 µM)	12.5 (≈ 23.9 µM)	25 (≈ 47.9 µM)	> 100	> 100	12.5 (≈ 23.9 µM)	12.5 (≈ 23.9 µM)	> 100	12.5 (≈ 23.9 µM)
COc1cc(OC)c2c(=O)cc(-c3ccc(OCc4cn(-c5ccccc5Cl)nn4)c(OCc4cn(-c5ccccc5Cl)nn4)c3)oc2c1	> 100	> 100	12.5 (≈ 17.9 µM)	8.98 (≈ 12.9 µM)	12.5 (≈ 17.9 µM)	> 100	> 100	12.5 (≈ 17.9 µM)	12.5 (≈ 17.9 µM)	12.5 (≈ 17.9 µM)	> 100	> 100	6.25 (≈ 8.96 µM)	12.5 (≈ 17.9 µM)	> 100	12.5 (≈ 17.9 µM)
COc1cc(O)c(C(=O)/C=C/c2ccc(OC)c(OCc3cn(-c4ccc(Cl)cc4)nn3)c2)c(OC)c1	100 (≈ 192 µM)	100 (≈ 192 µM)	25 (≈ 47.9 µM)	11 (≈ 21.1 µM)	12.5 (≈ 23.9 µM)	> 100	> 100	6.25 (≈ 12 µM)	12.5 (≈ 23.9 µM)	25 (≈ 47.9 µM)	> 100	> 100	12.5 (≈ 23.9 µM)	12.5 (≈ 23.9 µM)	> 100	12.5 (≈ 23.9 µM)
COc1cc(O)c(C(=O)/C=C/c2ccc(OCc3cn(-c4ccccc4Cl)nn3)c(OCc3cn(-c4ccccc4Cl)nn3)c2)c(OC)c1	> 100	> 100	> 100	8.38 (≈ 12 µM)	> 100	> 100	> 100	> 100	> 100	> 100	> 100	> 100	> 100	> 100	> 100	> 100
COc1cc(O)c(C(=O)/C=C/c2ccc(OCc3cn(-c4ccc(Cl)cc4)nn3)c(OCc3cn(-c4ccc(Cl)cc4)nn3)c2)c(OC)c1	100 (≈ 143 µM)	> 100	> 100	12.8 (≈ 18.2 µM)	> 100	> 100	> 100	> 100	> 100	> 100	> 100	100 (≈ 143 µM)	> 100	> 100	> 100	> 100
